We go through eight compounds from ChEMBL document CHEMBL3797186, “Single Residue Substitutions That Confer Voltage-Gated Sodium Ion Channel Subtype Selectivity in the NaV1.7 Inhibitory Peptide GpTx-1” (J Med Chem, 2016).

In general, IC50 refers to the point on the concentration scale where inhibition reaches its midpoint.

Positions of bridges follow the written chain, without caps; N, C: chain ends. Non-standard residues stand in square brackets, D forms with d. Residues, ends and D or L forms follow the SMILES beside them. 1Nal = N[C@@H](Cc1cccc2ccccc12)C(=O)O Bounds are passed on as bounds.

Common to all, as to assay type: cell-based
The target in test [1] is T1, Sodium channel protein type 5 subunit alpha (Homo sapiens, UniProt Q14524). In words: Inhibition of human Nav1.5 expressed in HEK293 cells by whole cell patch clamp electrophysiology method. In a few lines:
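Stable HEK293 line expressing human NaV1.5, recorded on the PatchXpress 7000A. Percent inhibition versus concentration was pooled from at least 10 cells, with two to three points per concentration. The pooled set was fitted with a four-parameter Hill equation to give a single IC50 curve.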
Background: Patch clamp records ionic current or voltage across a cell membrane.

Test [2] deals with T1, Sodium channel protein type 5 subunit alpha. The experiment in a line: Inhibition of human Nav1.5 expressed in HEK293 cells assessed as inward peak current by ion-works quattro patch clamp electrophysiology method. In outline:
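Stable HEK293 line expressing human NaV1.5, recorded by population patch clamp on the IonWorks Quattro.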

For test [3], the target named is Sodium channel protein type 9 subunit alpha (Homo sapiens, UniProt Q15858). The experiment in a line: Inhibition of human Nav1.7 expressed in HEK293 cells assessed as inward peak current by ion-works quattro patch clamp electrophysiology method.
Chain of Sodium channel protein type 9 subunit alpha (Q15858 whole entry): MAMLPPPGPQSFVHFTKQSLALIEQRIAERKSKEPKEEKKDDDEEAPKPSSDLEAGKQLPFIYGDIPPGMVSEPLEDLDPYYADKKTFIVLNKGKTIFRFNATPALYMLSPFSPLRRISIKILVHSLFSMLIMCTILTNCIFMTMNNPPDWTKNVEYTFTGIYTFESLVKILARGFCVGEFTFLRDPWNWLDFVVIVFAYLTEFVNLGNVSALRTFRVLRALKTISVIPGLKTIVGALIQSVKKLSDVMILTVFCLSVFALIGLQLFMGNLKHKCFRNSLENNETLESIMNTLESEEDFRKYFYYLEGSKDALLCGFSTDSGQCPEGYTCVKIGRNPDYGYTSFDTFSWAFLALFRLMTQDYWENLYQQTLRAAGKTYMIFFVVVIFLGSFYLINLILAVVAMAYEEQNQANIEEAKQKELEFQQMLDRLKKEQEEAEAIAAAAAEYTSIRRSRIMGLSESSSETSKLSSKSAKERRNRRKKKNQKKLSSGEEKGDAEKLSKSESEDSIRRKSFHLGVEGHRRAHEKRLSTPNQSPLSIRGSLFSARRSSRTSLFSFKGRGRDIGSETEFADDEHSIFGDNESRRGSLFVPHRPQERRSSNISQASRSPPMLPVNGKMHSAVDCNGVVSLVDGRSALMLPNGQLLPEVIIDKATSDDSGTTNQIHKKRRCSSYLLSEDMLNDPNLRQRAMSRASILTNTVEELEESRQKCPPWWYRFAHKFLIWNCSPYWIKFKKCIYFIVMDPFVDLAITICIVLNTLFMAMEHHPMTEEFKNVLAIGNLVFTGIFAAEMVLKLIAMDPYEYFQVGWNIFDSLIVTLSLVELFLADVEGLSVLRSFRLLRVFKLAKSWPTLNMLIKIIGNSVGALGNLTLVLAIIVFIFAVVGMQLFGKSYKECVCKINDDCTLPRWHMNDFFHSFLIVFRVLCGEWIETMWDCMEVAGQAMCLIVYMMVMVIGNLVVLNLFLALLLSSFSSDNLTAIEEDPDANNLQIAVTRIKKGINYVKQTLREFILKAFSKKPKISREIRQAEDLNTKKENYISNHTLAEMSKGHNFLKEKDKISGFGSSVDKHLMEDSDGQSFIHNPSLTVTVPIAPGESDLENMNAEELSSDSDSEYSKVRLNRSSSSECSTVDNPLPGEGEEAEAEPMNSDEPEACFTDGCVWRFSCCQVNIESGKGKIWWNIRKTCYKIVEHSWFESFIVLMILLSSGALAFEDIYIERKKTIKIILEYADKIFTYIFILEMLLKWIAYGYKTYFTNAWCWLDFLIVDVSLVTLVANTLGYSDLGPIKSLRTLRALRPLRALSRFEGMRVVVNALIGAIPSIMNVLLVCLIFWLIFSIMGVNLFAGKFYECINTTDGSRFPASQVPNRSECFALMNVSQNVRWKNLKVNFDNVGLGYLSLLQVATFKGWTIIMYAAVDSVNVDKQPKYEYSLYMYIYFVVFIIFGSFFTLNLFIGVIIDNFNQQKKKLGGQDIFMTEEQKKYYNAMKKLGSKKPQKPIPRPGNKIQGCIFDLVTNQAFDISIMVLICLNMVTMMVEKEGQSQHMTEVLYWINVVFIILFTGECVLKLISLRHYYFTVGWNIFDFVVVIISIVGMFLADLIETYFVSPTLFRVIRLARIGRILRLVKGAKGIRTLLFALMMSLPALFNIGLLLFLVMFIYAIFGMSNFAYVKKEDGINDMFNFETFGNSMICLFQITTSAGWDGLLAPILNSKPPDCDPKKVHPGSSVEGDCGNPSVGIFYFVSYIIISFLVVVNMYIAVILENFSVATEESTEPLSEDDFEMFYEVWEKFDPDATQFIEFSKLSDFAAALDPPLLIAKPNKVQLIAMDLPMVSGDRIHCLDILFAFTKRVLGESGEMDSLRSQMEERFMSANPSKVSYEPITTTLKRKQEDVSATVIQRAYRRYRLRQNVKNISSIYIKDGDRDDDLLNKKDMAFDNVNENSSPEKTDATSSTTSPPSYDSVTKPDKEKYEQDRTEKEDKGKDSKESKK

T1 sequence (Q14524 whole entry): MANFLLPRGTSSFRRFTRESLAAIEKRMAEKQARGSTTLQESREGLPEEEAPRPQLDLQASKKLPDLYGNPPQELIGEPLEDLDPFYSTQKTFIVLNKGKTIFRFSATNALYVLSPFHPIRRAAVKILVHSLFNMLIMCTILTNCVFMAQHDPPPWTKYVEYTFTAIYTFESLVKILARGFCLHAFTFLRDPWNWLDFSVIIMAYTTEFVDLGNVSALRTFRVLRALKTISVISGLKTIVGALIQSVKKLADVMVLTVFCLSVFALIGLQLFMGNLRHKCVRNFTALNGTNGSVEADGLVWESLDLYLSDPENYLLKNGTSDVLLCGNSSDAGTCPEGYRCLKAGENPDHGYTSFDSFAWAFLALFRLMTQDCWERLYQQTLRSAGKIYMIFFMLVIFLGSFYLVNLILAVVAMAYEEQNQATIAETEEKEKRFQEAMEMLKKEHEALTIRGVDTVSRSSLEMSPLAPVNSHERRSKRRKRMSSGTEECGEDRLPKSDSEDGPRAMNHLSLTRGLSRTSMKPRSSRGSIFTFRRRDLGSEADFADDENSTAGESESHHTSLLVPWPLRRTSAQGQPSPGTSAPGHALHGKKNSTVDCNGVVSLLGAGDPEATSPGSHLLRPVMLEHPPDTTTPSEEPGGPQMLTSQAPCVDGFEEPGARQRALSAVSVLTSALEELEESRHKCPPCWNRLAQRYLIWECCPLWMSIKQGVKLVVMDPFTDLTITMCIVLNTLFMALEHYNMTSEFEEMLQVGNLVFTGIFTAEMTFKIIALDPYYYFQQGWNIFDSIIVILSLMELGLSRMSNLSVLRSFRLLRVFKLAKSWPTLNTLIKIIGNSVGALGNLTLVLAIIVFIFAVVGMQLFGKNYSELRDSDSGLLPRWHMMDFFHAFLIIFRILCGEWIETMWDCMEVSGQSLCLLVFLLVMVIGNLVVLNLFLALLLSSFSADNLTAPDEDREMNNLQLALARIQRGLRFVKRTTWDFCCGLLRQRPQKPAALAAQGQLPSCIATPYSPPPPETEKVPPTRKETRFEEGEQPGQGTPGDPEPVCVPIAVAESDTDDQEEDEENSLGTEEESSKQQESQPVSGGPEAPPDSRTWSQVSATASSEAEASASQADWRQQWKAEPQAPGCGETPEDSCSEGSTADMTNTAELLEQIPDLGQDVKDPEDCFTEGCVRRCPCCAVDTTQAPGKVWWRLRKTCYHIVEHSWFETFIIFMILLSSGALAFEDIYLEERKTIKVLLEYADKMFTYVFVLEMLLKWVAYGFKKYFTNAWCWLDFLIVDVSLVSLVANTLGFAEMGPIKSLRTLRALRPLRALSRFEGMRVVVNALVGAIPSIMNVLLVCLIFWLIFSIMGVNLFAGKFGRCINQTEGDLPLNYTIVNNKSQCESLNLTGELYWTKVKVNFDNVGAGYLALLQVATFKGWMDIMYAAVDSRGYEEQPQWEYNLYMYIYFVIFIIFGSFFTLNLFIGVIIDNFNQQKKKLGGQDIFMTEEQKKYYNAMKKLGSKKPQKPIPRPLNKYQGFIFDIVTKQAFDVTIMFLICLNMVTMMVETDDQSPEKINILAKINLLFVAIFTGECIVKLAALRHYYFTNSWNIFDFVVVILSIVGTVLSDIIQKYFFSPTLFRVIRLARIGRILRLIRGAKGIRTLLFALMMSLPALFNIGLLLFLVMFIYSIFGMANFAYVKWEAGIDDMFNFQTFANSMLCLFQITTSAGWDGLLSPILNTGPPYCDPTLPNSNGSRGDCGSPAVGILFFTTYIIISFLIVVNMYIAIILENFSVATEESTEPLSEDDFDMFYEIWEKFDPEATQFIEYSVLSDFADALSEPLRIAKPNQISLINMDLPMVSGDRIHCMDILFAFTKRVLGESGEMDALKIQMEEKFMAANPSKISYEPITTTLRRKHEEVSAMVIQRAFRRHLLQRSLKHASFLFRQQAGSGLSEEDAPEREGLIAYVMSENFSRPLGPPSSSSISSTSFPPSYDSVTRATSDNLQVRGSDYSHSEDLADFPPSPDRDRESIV

As for `CC[C@H](C)[C@@H]1NC(=O)[C@@H]2CSSC[C@@H]3NC(=O)[C@H](C(C)C)NC(=O)[C@H](CC(C)C)NC(=O)[C@H](CC(N)=O)NC(=O)[C@@H]4CCCN4C(=O)[C@H](CCCNC(=N)N)NC(=O)[C@H](CSSC[C@H](NC(=O)[C@H](CC(=O)O)NC(C)=O)C(=O)N[C@@H](CC(C)C)C(=O)NCC(=O)N[C@@H](Cc4ccccc4)C(=O)N[C@@H](CCSC)C(=O)N[C@@H](CCCNC(=N)N)C(=O)N[C@@H](CCCCN)C(=O)N2)NC(=O)[C@H](CSSC[C@@H](C(=O)N[C@@H](CCCCN)C(=O)N[C@@H](Cc2ccc(O)cc2)C(=O)N[C@H](C(=O)N[C@@H](Cc2ccccc2)C(N)=O)C(C)C)NC(=O)[C@H](Cc2c[nH]c4ccccc24)NC(=O)[C@H](CCCCN)NC(=O)[C@H](Cc2cnc[nH]2)NC(=O)[C@H]([C@@H](C)O)NC(=O)[C@H](CCCNC(=N)N)NC(=O)[C@H](CO)NC3=O)NC(=O)[C@H](CCCCN)NC(=O)[C@H](CC(=O)O)NC(=O)[C@H](CC(N)=O)NC(=O)[C@H](CC(=O)O)NC(=O)[C@@H]2CCCN2C1=O`, the IC50 was > 10000 nM in test [1] and > 5000 nM in test [2].

Turning to `CC[C@H](C)[C@@H]1NC(=O)[C@@H]2CSSC[C@@H]3NC(=O)[C@H](C(C)C)NC(=O)[C@H](CC(C)C)NC(=O)[C@H](CC(N)=O)NC(=O)[C@@H]4CCCN4C(=O)[C@H](CCCNC(=N)N)NC(=O)[C@H](CSSC[C@H](NC(=O)[C@@H](N)CC(=O)O)C(=O)N[C@@H](CC(C)C)C(=O)NCC(=O)N[C@@H](Cc4ccccc4)C(=O)N[C@@H](CCSC)C(=O)N[C@@H](CCCNC(=N)N)C(=O)N[C@@H](CCCCN)C(=O)N2)NC(=O)[C@@H](CSSC[C@@H](C(=O)N[C@@H](CCCCN)C(=O)N[C@@H](Cc2ccc(O)cc2)C(=O)N[C@H](C(=O)N[C@@H](Cc2ccccc2)C(N)=O)C(C)C)NC(=O)[C@H](Cc2c[nH]c4ccccc24)NC(=O)[C@H](CCCCN)NC(=O)[C@H](Cc2cnc[nH]2)NC(=O)[C@H](C)NC(=O)[C@H](CCCNC(=N)N)NC(=O)[C@H](CO)NC3=O)NC(=O)[C@H](CCCCN)NC(=O)[C@H](CC(=O)O)NC(=O)[C@H](CC(N)=O)NC(=O)[C@H](CC(=O)O)NC(=O)[C@@H]2CCCN2C1=O`, the IC50 in test [3] is 260 nM; in test [2], > 5000 nM.

Regarding `CC[C@H](C)[C@@H]1NC(=O)[C@@H]2CSSC[C@@H]3NC(=O)[C@H](C(C)C)NC(=O)[C@H](CC(C)C)NC(=O)[C@H](CC(N)=O)NC(=O)[C@@H]4CCCN4C(=O)[C@H](CCCNC(=N)N)NC(=O)[C@H](CSSC[C@H](NC(=O)[C@@H](N)CC(=O)O)C(=O)N[C@@H](CC(C)C)C(=O)NCC(=O)N[C@@H](Cc4ccccc4)C(=O)N[C@@H](CCSC)C(=O)N[C@@H](CCCNC(=N)N)C(=O)N[C@@H](CCCCN)C(=O)N2)NC(=O)[C@H](CSSC[C@@H](C(=O)N[C@@H](CCCCN)C(=O)N[C@@H](Cc2ccc(O)cc2)C(=O)N[C@H](C(=O)N[C@@H](Cc2ccccc2)C(N)=O)C(C)C)NC(=O)[C@H](Cc2c[nH]c4ccccc24)NC(=O)[C@H](CCCCN)NC(=O)[C@H](Cc2cnc[nH]2)NC(=O)[C@H]([C@@H](C)O)NC(=O)[C@H](CCCNC(=N)N)NC(=O)[C@H](CO)NC3=O)NC(=O)[C@H](CCCCN)NC(=O)[C@H](CC(=O)O)NC(=O)[C@H](CCC(=O)O)NC(=O)[C@H](CC(=O)O)NC(=O)[C@@H]2CCCN2C1=O` (H-DCLGFMRKCIPDEDKCCRPNLVCSRTHKWCKYVF-NH2; disulfide 2-17, 9-23, 16-30), the values for the IC50 in test [3] and in test [2] were 280 nM and > 5000 nM, respectively.

Consider `CC[C@H](C)[C@@H]1NC(=O)[C@@H]2CSSC[C@@H]3NC(=O)[C@H](C(C)C)NC(=O)[C@H](CC(C)C)NC(=O)[C@H](CC(N)=O)NC(=O)[C@@H]4CCCN4C(=O)[C@H](CCCNC(=N)N)NC(=O)[C@H](CSSC[C@H](NC(=O)[C@@H](N)CC(=O)O)C(=O)N[C@@H](CC(C)C)C(=O)NCC(=O)N[C@@H](Cc4ccccc4)C(=O)N[C@@H](CCSC)C(=O)N[C@@H](CCCNC(=N)N)C(=O)N[C@@H](CCCCN)C(=O)N2)NC(=O)[C@H](CSSC[C@@H](C(=O)N[C@@H](CCCCN)C(=O)N[C@@H](Cc2ccc(O)cc2)C(=O)N[C@H](C(=O)N[C@@H](Cc2c[nH]c4ccccc24)C(N)=O)C(C)C)NC(=O)[C@H](Cc2c[nH]c4ccccc24)NC(=O)[C@H](CCCCN)NC(=O)[C@H](Cc2c[nH]cn2)NC(=O)[C@H]([C@@H](C)O)NC(=O)[C@H](CCCNC(=N)N)NC(=O)[C@H](CO)NC3=O)NC(=O)[C@H](CCCCN)NC(=O)[C@H](CC(=O)O)NC(=O)[C@H](CC(N)=O)NC(=O)[C@H](CC(=O)O)NC(=O)[C@@H]2CCCN2C1=O` (H-DCLGFMRKCIPDNDKCCRPNLVCSRTHKWCKYVW-NH2; disulfide 2-17, 9-23, 16-30), for which the values for the IC50 in test [3] and in test [2] were 270 nM and > 5000 nM, respectively.

Regarding `CC[C@H](C)[C@@H]1NC(=O)[C@@H]2CSSC[C@@H]3NC(=O)[C@H](C(C)C)NC(=O)[C@H](CC(C)C)NC(=O)[C@H](CC(N)=O)NC(=O)[C@@H]4CCCN4C(=O)[C@H](CCCNC(=N)N)NC(=O)[C@H](CSSC[C@H](NC(=O)[C@@H](N)CC(=O)O)C(=O)N[C@@H](CC(C)C)C(=O)NCC(=O)N[C@@H](Cc4ccccc4)C(=O)N[C@@H](CCSC)C(=O)N[C@@H](CCCNC(=N)N)C(=O)N[C@@H](CCCCN)C(=O)N2)NC(=O)[C@H](CSSC[C@@H](C(=O)N[C@@H](CCCCN)C(=O)N[C@@H](Cc2ccc(O)cc2)C(=O)N[C@H](C(=O)N[C@@H](Cc2ccccc2)C(N)=O)C(C)C)NC(=O)[C@H](Cc2c[nH]c4ccccc24)NC(=O)[C@H](CCCCN)NC(=O)[C@H](Cc2cnc[nH]2)NC(=O)[C@H]([C@@H](C)O)NC(=O)[C@H](CCCNC(=N)N)NC(=O)[C@H](CO)NC3=O)NC(=O)[C@H](CCCCN)NC(=O)[C@H](CC(=O)O)NC(=O)[C@H](CCCNC(=N)N)NC(=O)[C@H](CC(=O)O)NC(=O)[C@@H]2CCCN2C1=O` (H-DCLGFMRKCIPDRDKCCRPNLVCSRTHKWCKYVF-NH2; disulfide 2-17, 9-23, 16-30), the results for the IC50 in test [3] and in test [2] were 140 nM and > 5000 nM, respectively.

On to `CC[C@H](C)[C@@H]1NC(=O)[C@@H]2CSSC[C@@H]3NC(=O)[C@H](C(C)C)NC(=O)[C@H](CC(C)C)NC(=O)[C@H](CC(N)=O)NC(=O)[C@@H]4CCCN4C(=O)[C@H](CCCNC(=N)N)NC(=O)[C@H](CSSC[C@H](NC(=O)[C@@H](N)CC(=O)O)C(=O)N[C@@H](CCCCN)C(=O)NCC(=O)N[C@@H](Cc4ccccc4)C(=O)N[C@@H](CCSC)C(=O)N[C@@H](CCCNC(=N)N)C(=O)N[C@@H](CCCCN)C(=O)N2)NC(=O)[C@H](CSSC[C@@H](C(=O)N[C@@H](CCCCN)C(=O)N[C@@H](Cc2ccc(O)cc2)C(=O)N[C@H](C(=O)N[C@@H](Cc2ccccc2)C(N)=O)C(C)C)NC(=O)[C@H](Cc2c[nH]c4ccccc24)NC(=O)[C@H](CCCCN)NC(=O)[C@H](Cc2cnc[nH]2)NC(=O)[C@H]([C@@H](C)O)NC(=O)[C@H](CCCNC(=N)N)NC(=O)[C@H](CO)NC3=O)NC(=O)[C@H](CCCCN)NC(=O)[C@H](CC(=O)O)NC(=O)[C@H](CC(N)=O)NC(=O)[C@H](CC(=O)O)NC(=O)[C@@H]2CCCN2C1=O` (H-DCKGFMRKCIPDNDKCCRPNLVCSRTHKWCKYVF-NH2; disulfide 2-17, 9-23, 16-30), for which the IC50 is 120 nM in test [3] and > 5000 nM in test [2].

For the compound `CC[C@H](C)[C@@H]1NC(=O)[C@@H]2CSSC[C@@H]3NC(=O)[C@H](C(C)C)NC(=O)[C@H](CC(C)C)NC(=O)[C@H](CC(N)=O)NC(=O)[C@@H]4CCCN4C(=O)[C@H](CCCNC(=N)N)NC(=O)[C@H](CSSC[C@H](NC(=O)[C@@H](N)Cc4cccc5ccccc45)C(=O)N[C@@H](CC(C)C)C(=O)NCC(=O)N[C@@H](Cc4ccccc4)C(=O)N[C@@H](CCSC)C(=O)N[C@@H](CCCNC(=N)N)C(=O)N[C@@H](CCCCN)C(=O)N2)NC(=O)[C@H](CSSC[C@@H](C(=O)N[C@@H](CCCCN)C(=O)N[C@@H](Cc2ccc(O)cc2)C(=O)N[C@H](C(=O)N[C@@H](Cc2ccccc2)C(N)=O)C(C)C)NC(=O)[C@H](Cc2c[nH]c4ccccc24)NC(=O)[C@H](CCCCN)NC(=O)[C@H](Cc2c[nH]cn2)NC(=O)[C@H]([C@@H](C)O)NC(=O)[C@H](CCCNC(=N)N)NC(=O)[C@H](CO)NC3=O)NC(=O)[C@H](CCCCN)NC(=O)[C@H](CC(=O)O)NC(=O)[C@H](CC(N)=O)NC(=O)[C@H](CC(=O)O)NC(=O)[C@@H]2CCCN2C1=O` (H-[1Nal]CLGFMRKCIPDNDKCCRPNLVCSRTHKWCKYVF-NH2; disulfide 2-17, 9-23, 16-30), the IC50 in test [3] is 100 nM; in test [2] it was > 5000 nM.

Take `CSCC[C@@H]1NC(=O)[C@H](Cc2ccccc2)NC(=O)CNC(=O)[C@H](CC(C)C)NC(=O)[C@@H](NC(=O)[C@@H](N)CC(=O)O)CSSC[C@@H]2NC(=O)[C@@H]3CSSC[C@@H](C(=O)N[C@@H](CCCCN)C(=O)N[C@@H](Cc4ccc(O)cc4)C(=O)N[C@H](C(=O)N[C@@H](Cc4ccccc4)C(N)=O)C(C)C)NC(=O)[C@H](Cc4c[nH]c5ccccc45)NC(=O)[C@H](CCCCN)NC(=O)[C@H](Cc4cnc[nH]4)NC(=O)[C@H]([C@@H](C)O)NC(=O)[C@H](CCCNC(=N)N)NC(=O)[C@H](CO)NC(=O)[C@H](CSSC[C@H](NC(=O)[C@H](CCCCN)NC(=O)[C@H](CCCNC(=N)N)NC1=O)C(=O)N[C@@H](CCCNC(=N)N)C(=O)N1CCC[C@H]1C(=O)N[C@@H](CC(=O)O)C(=O)N[C@@H](CC(N)=O)C(=O)N[C@@H](CC(=O)O)C(=O)N[C@@H](CCCCN)C(=O)N3)NC(=O)[C@H](C(C)C)NC(=O)[C@H](CC(C)C)NC(=O)[C@H](CC(N)=O)NC(=O)[C@@H]1CCCN1C(=O)[C@H](CCCNC(=N)N)NC2=O` (H-DCLGFMRKCRPDNDKCCRPNLVCSRTHKWCKYVF-NH2; disulfide 2-17, 9-23, 16-30): the IC50 in test [3] is 170 nM; in test [2], > 5000 nM.
